Results of several laboratories.
Compare with care: the assays were run in different laboratories. pIC50, pKd, pKi: −log10 of the molar value.
DPP4: Dipeptidyl peptidase 4 (DPP4, Homo sapiens, UniProt P27487)
ENAH: Protein enabled homolog (ENAH, UniProt Q8N8S7)
SRC: Proto-oncogene tyrosine-protein kinase Src (SRC, Homo sapiens, UniProt P12931)

SMILES | target | assay | setting | quantity | result
CC(C)[C@H](N)C(=O)N1CCC[C@H]1C(=O)N[C@H](C(=O)N1CCC[C@H]1C(=O)N[C@@H](CCCNC(=N)N)C(=O)O)C(C)C | DPP4 | enzyme activity, inhibitor, absorbance | pH 8 | pIC50 | 3.93
NC(=S)c1cn(C2OC(CO)C(O)C2O)c2ncnc(N)c12 (stereo not drawn) | Activin receptor type-1 (ACVR1, Homo sapiens, UniProt Q04771) | thermal stability, DSF |  | pKd | > 6.00
c1ccc(Nc2cccc3ccccc23)cc1 | lush (Drosophila melanogaster, UniProt O02372) | binding |  | pKd | 6.19
CC(=O)N[C@@H](Cc1ccccc1Cl)C(=O)N1CCC[C@H]1C(=O)N1CCC[C@H]1C(=O)N1CCC[C@H]1C(=O)N1CCC[C@H]1C(=O)N[C@H](C(=O)N[C@@H](CCC(=O)O)C(=O)N[C@@H](CC(=O)O)C(=O)N[C@@H](CC(=O)O)C(=O)N[C@@H](CC(C)C)C(N)=O)[C@@H](C)O | ENAH | binding, fluorescence |  | pKd | 5.42
Cn1cc(-c2cc(F)cc(N3CCn4c(cc5c4CCCC5)C3=O)c2CO)cc(Nc2ccc(N3CCN(C4COC4)CC3)cn2)c1=O | SRC | enzyme activity, inhibitor, FRET |  | pKi | 6.60
CC(C)[C@H](N)C(=O)N1CCC[C@H]1C(=O)N[C@H](C(=O)N1CCC[C@H]1C(=O)N[C@@H](CCC(=O)O)C(=O)O)C(C)C | DPP4 | enzyme activity, inhibitor, absorbance | pH 8 | pIC50 | 4.08
CC(=O)N[C@@H](Cc1ccccc1Cl)C(=O)N1CCC[C@H]1C(=O)N1CCC[C@H]1C(=O)N1CCC[C@H]1C(=O)N1CCC[C@H]1C(=O)O | ENAH | binding, fluorescence |  | pKd | 5.00
O=C1C=CC(=O)N1CCCCCCCCCCCCCCCCCCN1CCCCC1 | Acetylcholinesterase (ACHE, Homo sapiens, UniProt P22303) | enzyme activity, inhibitor |  | pKi | 4.69
CC(=O)N[C@@H](Cc1ccccc1Cl)C(=O)N1CCC[C@H]1C(=O)N1CCC[C@H]1C(=O)N1CCC[C@H]1C(=O)N1CCC[C@H]1C(=O)N[C@H](C(=O)N[C@@H](CCC(=O)O)C(=O)N[C@@H](CC(=O)O)C(=O)N[C@@H](CCC(=O)O)C(=O)N[C@@H](CC(C)C)C(N)=O)[C@@H](C)O | ENAH | binding, fluorescence |  | pKd | 5.90
CC(C)[C@H](N)C(=O)N1CCC[C@H]1C(=O)N[C@H](C(=O)N1CCC[C@H]1C(=O)N[C@@H](CC(N)=O)C(=O)O)C(C)C | DPP4 | enzyme activity, inhibitor, absorbance | pH 8 | pIC50 | 4.05
CC(=O)P(=O)(O)OCCc1cn([C@H](Cc2ccccc2)C(=O)O)nn1 | 1-deoxy-D-xylulose-5-phosphate synthase (dxs, Escherichia coli, UniProt P77488) | enzyme activity, inhibitor | with preincubation | pKi | 7.05
Cn1cc(-c2cccc(N3CCc4c(sc5c4CC(C)(C)C5)C3=O)c2CO)cc(Nc2ccncn2)c1=O | SRC | enzyme activity, inhibitor, FRET |  | pKi | < 5.48
CC[C@H]1NC(=O)[C@@H]2CSC(=N2)[C@H](Cc2ccccc2)N(C)C(=O)[C@@H]2CCCN2C(=O)[C@H](C(C)C)N(C)C(=O)[C@H](Cc2ccccc2)OC(=O)[C@H](C)[C@@H](C)NC(=O)[C@@H]([C@@H](C)O)NC(=O)[C@@H](CC(C)C)N(C)C(=O)[C@@H]2CSC1=N2 | DPP4 | enzyme activity, inhibitor |  | pIC50 | 3.61
CC(=O)N[C@@H](CO)C(=O)N[C@@H](Cc1ccccc1)C(=O)N[C@@H](CCC(=O)O)C(=O)N[C@@H](Cc1ccccc1Cl)C(=O)N1CCC[C@H]1C(=O)N1CCC[C@H]1C(=O)N1CCC[C@H]1C(=O)N1CCC[C@H]1C(=O)N[C@H](C(=O)N[C@@H](CCC(=O)O)C(=O)N[C@@H](CC(=O)O)C(=O)N[C@@H](CCC(=O)O)C(=O)N[C@@H](CC(C)C)C(N)=O)[C@@H](C)O | ENAH | binding, fluorescence |  | pKd | 6.10
CC(C)[C@H](N)C(=O)N1CCC[C@H]1C(=O)N[C@H](C(=O)N1CCC[C@H]1C(=O)N[C@@H](Cc1c[nH]c2ccccc12)C(=O)O)C(C)C | DPP4 | enzyme activity, inhibitor, absorbance | pH 8 | pIC50 | 4.04
